Laboratory results taken from ChEMBL document CHEMBL1926577, “Novel 1,3,4-heterodiazole analogues: synthesis and in-vitro antitumor activity” (2012).

How the values were obtained:
Assay type in all cases: functional
[1] = tested on: TK-10; assay: Growth inhibition of human TK10 cells at 10 uM after 48 hrs by coulter counter method; conditions: TK-10, 48 h, read-out: GI
Method in brief: (§1)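 NCI 60-cell-line panel, single dose. Compound dissolved first in DMSO, then diluted in phosphate-buffered saline so that every final dilution held under 1% DMSO. Duplicate wells received cells at 6 × 10⁴ cells/ml. Controls held PBS/DMSO at the same dilution. Plates were incubated 48 h at 37 °C under 5% CO₂. Cells were then diluted 10-fold in saline and counted on a Coulter counter, with counts corrected for the dilution. Results are given as percent growth inhibition.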

[2] = tested on: ACHN; assay: Growth inhibition of human ACHN cells at 10 uM after 48 hrs by coulter counter method; conditions: read-out: GI; method in brief: as §1
[3] = tested on: HT-29; assay: Growth inhibition of human HT-29 cells at 10 uM after 48 hrs by coulter counter method; conditions: HT-29, 48 h, read-out: GI; method in brief: as §1
[4] = tested on: SR; assay: Growth inhibition of human SR cells at 10 uM after 48 hrs by coulter counter method; conditions: read-out: GI; method in brief: as §1
[5] = tested on: SK-MEL-28; assay: Growth inhibition of human SK-MEL-28 cells at 10 uM after 48 hrs by coulter counter method; conditions: SK-MEL-28, 48 h, read-out: GI; method in brief: as §1
[6] = tested on: UACC-257; assay: Growth inhibition of human UACC257 cells at 10 uM after 48 hrs by coulter counter method; conditions: UACC-257, 48 h, read-out: GI; method in brief: as §1
[7] = tested on: RPMI-8226; assay: Growth inhibition of human RPMI8226 cells at 10 uM after 48 hrs by coulter counter method; conditions: RPMI-8226, 48 h, read-out: GI; method in brief: as §1
[8] = tested on: NCI-H23; assay: Growth inhibition of human NCI-H23 cells at 10 uM after 48 hrs by coulter counter method; conditions: NCI-H23, 48 h, read-out: GI; method in brief: as §1
[9] = tested on: MOLT-4; assay: Growth inhibition of human MOLT4 cells at 10 uM after 48 hrs by coulter counter method; conditions: MOLT-4, 48 h, read-out: GI; method in brief: as §1
[10] = tested on: MDA-MB-435; assay: Growth inhibition of human MDA-MB-435 cells at 10 uM after 48 hrs by coulter counter method; conditions: MDA-MB-435, 48 h, read-out: GI; method in brief: as §1
[11] = tested on: HCT-15; assay: Growth inhibition of human HCT15 cells at 10 uM after 48 hrs by coulter counter method; conditions: HCT-15, 48 h, read-out: GI; method in brief: as §1
[12] = tested on: SK-MEL-2; assay: Growth inhibition of human SK-MEL-2 cells at 10 uM after 48 hrs by coulter counter method; conditions: SK-MEL-2, 48 h, read-out: GI; method in brief: as §1
[13] = tested on: UACC-62; assay: Growth inhibition of human UACC62 cells at 10 uM after 48 hrs by coulter counter method; conditions: UACC-62, 48 h, read-out: GI; method in brief: as §1
[14] = tested on: UO-31; assay: Growth inhibition of human UO31 cells at 10 uM after 48 hrs by coulter counter method; conditions: UO-31, 48 h, read-out: GI; method in brief: as §1
[15] = tested on: A498; assay: Growth inhibition of human A498 cells at 10 uM after 48 hrs by coulter counter method; conditions: A498, 48 h, read-out: GI; method in brief: as §1
[16] = tested on: Malme-3M; assay: Growth inhibition of human MALME-3M cells at 10 uM after 48 hrs by coulter counter method; conditions: read-out: GI; method in brief: as §1
[17] = tested on: OVCAR-8; assay: Growth inhibition of human OVCAR8 cells at 10 uM after 48 hrs by coulter counter method; conditions: OVCAR-8, 48 h, read-out: GI; method in brief: as §1
[18] = tested on: PC-3; assay: Growth inhibition of human PC3 cells at 10 uM after 48 hrs by coulter counter method; conditions: PC-3, 48 h, read-out: GI; method in brief: as §1
[19] = tested on: SK-MEL-5; assay: Growth inhibition of human SK-MEL-5 cells at 10 uM after 48 hrs by coulter counter method; conditions: SK-MEL-5, 48 h, read-out: GI; method in brief: as §1
[20] = tested on: EKVX; assay: Growth inhibition of human EKVX cells at 10 uM after 48 hrs by coulter counter method; conditions: read-out: GI; method in brief: as §1
[21] = tested on: 786-0; assay: Growth inhibition of human 786-0 cells at 10 uM after 48 hrs by coulter counter method; conditions: 786-0, 48 h, read-out: GI; method in brief: as §1
[22] = tested on: K562; assay: Growth inhibition of human K562 cells at 10 uM after 48 hrs by coulter counter method; conditions: K562, 48 h, read-out: GI; method in brief: as §1
[23] = tested on: MDA-MB-468; assay: Growth inhibition of human MDA-MB-468 cells at 10 uM after 48 hrs by coulter counter method; conditions: MDA-MB-468, 48 h, read-out: GI; method in brief: as §1
[24] = tested on: SNB-19; assay: Growth inhibition of human SNB19 cells at 10 uM after 48 hrs by coulter counter method; conditions: SNB-19, 48 h, read-out: GI; method in brief: as §1
[25] = tested on: SN12C; assay: Growth inhibition of human SN12C cells at 10 uM after 48 hrs by coulter counter method; conditions: read-out: GI; method in brief: as §1
[26] = tested on: IGROV-1; assay: Growth inhibition of human IGROV1 cells at 10 uM after 48 hrs by coulter counter method; conditions: IGROV-1, 48 h, read-out: GI; method in brief: as §1
[27] = tested on: SF-295; assay: Growth inhibition of human SF295 cells at 10 uM after 48 hrs by coulter counter method; conditions: SF-295, 48 h, read-out: GI; method in brief: as §1
[28] = tested on: NCI-H226; assay: Growth inhibition of human NCI-H226 cells at 10 uM after 48 hrs by coulter counter method; conditions: NCI-H226, 48 h, read-out: GI; method in brief: as §1
[29] = tested on: BT-549; assay: Growth inhibition of human BT549 cells at 10 uM after 48 hrs by coulter counter method; conditions: BT-549, 48 h, read-out: GI; method in brief: as §1
[30] = tested on: NCI/ADR-RES; assay: Growth inhibition of human NCI/ADR-RES cells at 10 uM after 48 hrs by coulter counter method; conditions: read-out: GI; method in brief: as §1
[31] = tested on: NCI-H522; assay: Growth inhibition of human NCI-H522 cells at 10 uM after 48 hrs by coulter counter method; conditions: NCI-H522, 48 h, read-out: GI; method in brief: as §1
[32] = tested on: A549; assay: Growth inhibition of human A549 cells at 10 uM after 48 hrs by coulter counter method; conditions: A549, 48 h, read-out: GI; method in brief: as §1
[33] = tested on: SNB-75; assay: Growth inhibition of human SNB75 cells at 10 uM after 48 hrs by coulter counter method; conditions: SNB-75, 48 h, read-out: GI; method in brief: as §1
[34] = tested on: M14; assay: Growth inhibition of human M14 cells at 10 uM after 48 hrs by coulter counter method; conditions: M14, 48 h, read-out: GI; method in brief: as §1
[35] = tested on: NCI-H322M; assay: Growth inhibition of human NCI-H322M cells at 10 uM after 48 hrs by coulter counter method; conditions: read-out: GI; method in brief: as §1
[36] = tested on: HL-60(TB); assay: Growth inhibition of human HL-60(TB) cells at 10 uM after 48 hrs by coulter counter method; conditions: HL-60, 48 h, read-out: GI
Method in brief: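 Single-dose screen on the NCI 60-line panel (leukemia subpanel). Compound is dissolved in DMSO and diluted in PBS, with final DMSO below 1%. Duplicate wells hold 6 × 10⁴ cells/ml at 37 °C, 5% CO₂, for 48 h. Cells are counted by Coulter counter after 10-fold saline dilution. Read-out is percent growth versus PBS/DMSO controls, expressed as % growth inhibition.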

[37] = tested on: MCF7; assay: Growth inhibition of human MCF7 cells at 10 uM after 48 hrs by coulter counter method; conditions: MCF7, 48 h, read-out: GI; method in brief: as §1
[38] = tested on: LOX IMVI; assay: Growth inhibition of human LOXIMVI cells at 10 uM after 48 hrs by coulter counter method; conditions: read-out: GI; method in brief: as §1
[39] = tested on: CAKI-1; assay: Growth inhibition of human Caki1 cells at 10 uM after 48 hrs by coulter counter method; conditions: CAKI-1, 48 h, read-out: GI; method in brief: as §1
[40] = tested on: HCT-116; assay: Growth inhibition of human HCT116 cells at 10 uM after 48 hrs by coulter counter method; conditions: HCT-116, 48 h, read-out: GI; method in brief: as §1
[41] = tested on: KM12; assay: Growth inhibition of human KM12 cells at 10 uM after 48 hrs by coulter counter method; conditions: KM12, 48 h, read-out: GI; method in brief: as §1
[42] = tested on: SF-268; assay: Growth inhibition of human SF268 cells at 10 uM after 48 hrs by coulter counter method; conditions: SF-268, 48 h, read-out: GI; method in brief: as §1
[43] = tested on: T47D; assay: Growth inhibition of human T47D cells at 10 uM after 48 hrs by coulter counter method; conditions: read-out: GI; method in brief: as §1
[44] = tested on: U-251; assay: Growth inhibition of human U251 cells at 10 uM after 48 hrs by coulter counter method; conditions: U-251, 48 h, read-out: GI; method in brief: as §1
[45] = tested on: CCRF-CEM; assay: Growth inhibition of human CCRF-CEM cells at 10 uM after 48 hrs by coulter counter method; conditions: read-out: GI; method in brief: as §1

NC1=CC(N)=NC2OC(c3ccc(Cl)cc3)=NN12 (stereo not given)
inhibition of growth at 10 µM [1]: < 10% | inhibition of growth at 10 µM [2]: < 10% | inhibition of growth at 10 µM [3]: < 10% | inhibition of growth at 10 µM [4]: < 10% | inhibition of growth at 10 µM [5]: < 10% | inhibition of growth at 10 µM [6]: < 10% | inhibition of growth at 10 µM [7]: < 10% | inhibition of growth at 10 µM [8]: < 10% | inhibition of growth at 10 µM [9]: < 10% | inhibition of growth at 10 µM [10]: < 10% | inhibition of growth at 10 µM [11]: < 10% | inhibition of growth at 10 µM [12]: 10.3% | inhibition of growth at 10 µM [13]: < 10% | inhibition of growth at 10 µM [14]: 23.8% | inhibition of growth at 10 µM [15]: < 10% | inhibition of growth at 10 µM [16]: < 10% | inhibition of growth at 10 µM [17]: < 10% | inhibition of growth at 10 µM [18]: 16.3% | inhibition of growth at 10 µM [19]: < 10% | inhibition of growth at 10 µM [20]: < 10% | inhibition of growth at 10 µM [21]: < 10% | inhibition of growth at 10 µM [22]: < 10% | inhibition of growth at 10 µM [23]: < 10% | inhibition of growth at 10 µM [24]: < 10% | inhibition of growth at 10 µM [25]: < 10% | inhibition of growth at 10 µM [26]: < 10% | inhibition of growth at 10 µM [27]: < 10% | inhibition of growth at 10 µM [28]: < 10% | inhibition of growth at 10 µM [29]: < 10% | inhibition of growth at 10 µM [30]: < 10% | inhibition of growth at 10 µM [31]: 14% | inhibition of growth at 10 µM [32]: < 10% | inhibition of growth at 10 µM [33]: < 10% | inhibition of growth at 10 µM [34]: < 10% | inhibition of growth at 10 µM [35]: < 10% | inhibition of growth at 10 µM [36]: < 10% | inhibition of growth at 10 µM [37]: < 10% | inhibition of growth at 10 µM [38]: < 10% | inhibition of growth at 10 µM [39]: 20.5% | inhibition of growth at 10 µM [40]: < 10% | inhibition of growth at 10 µM [41]: < 10% | inhibition of growth at 10 µM [42]: < 10% | inhibition of growth at 10 µM [43]: < 10% | inhibition of growth at 10 µM [44]: < 10% | inhibition of growth at 10 µM [45]: < 10%
